Measured values gathered from unrelated publications.
Each line is one published result; the experiments were not run side by side.
Target: Receptor tyrosine-protein kinase erbB-4 (ERBB4, Homo sapiens, UniProt Q15303)

O=C(N[C@H]1CCCCC/C=C\C2C[C@@]2(C(=O)O)NC(=O)[C@@H]2C[C@@H](Oc3ccncc3)CN2C1=O)OC1CCCC1 (stereo partly shown) — remaining binding (binding, competition with immobilised ligand; 1 µM): 100%
Nc1ncc2c(n1)-c1c([nH]c3ccc(C#CC4CC4)cc13)CCCC2 — remaining binding (binding, competition with immobilised ligand; 1 µM): 100%
CCCCN(CCCC)C(=O)CN1C[C@@H](c2cc(OC)c3c(c2)OCO3)[C@H](C(=O)O)[C@H]1CC(C)(C)CCC — remaining binding (cell-free assay, competition with immobilised ligand; 1 µM): 95%
CN(c1nccc(-c2cnn3ncccc23)n1)C1CC1 — remaining binding (binding; 1 µM): 100%
CC(C)(C)c1ccc(-c2nc(CBr)nn2-c2cccc(O)c2)cc1 — remaining binding (cell-free assay, competition with immobilised ligand; 10 µM): 88%
c1cncc(-c2cccc(Nc3nccc(NC4CCCCC4)n3)c2)c1 — remaining binding (binding, competition with immobilised ligand; 10 µM): 85%
F[C@@H]1CCN(c2nccc(-c3cnn4ncccc34)n2)C1 — remaining binding (binding; 1 µM): 82%
O=C(c1ccc(Nc2ncc(Cl)c(-c3ccc(Cl)s3)n2)cc1)N1CCC(N2CCCC2)CC1 — remaining binding (binding, competition with immobilised ligand; 1 µM): 100%
C=CC(=O)N1CCC(C(=O)NCC(=O)N2CCN(c3nc(-c4cnc(N)nc4C(F)F)nc(N4CCOCC4)n3)CC2)CC1 — remaining binding (binding, competition with immobilised ligand; 1 µM): 100%
O=C(NCC1CCOCC1)c1n[nH]cc1NC(=O)c1c(F)cccc1F — remaining binding (binding, competition with immobilised ligand; 1 µM): 100%
O=C(NCCCN1CCOCC1)c1ccc(Nc2ncc(Cl)c(-c3ccc(Cl)s3)n2)cc1 — remaining binding (binding, competition with immobilised ligand; 1 µM): 100%
COc1cnc(Nc2cccc(S(N)(=O)=O)c2)nc1N1CCN(c2ccccc2)CC1 — remaining binding (binding, competition with immobilised ligand; 1 µM): 86%
N[C@@H]1CCN(c2nccc(-c3cnn4ncccc34)n2)C1 — remaining binding (binding; 1 µM): 100%
CCC(=N\O)/C(C)=C/c1ccc(F)cc1 — remaining binding (cell-free assay, competition with immobilised ligand; 1 µM): 66%
C[C@@H](c1ccc(-n2cnc3c(N)ncnc32)cc1)N1CCc2nn(C)c(Cc3ccccc3)c2C1=O — remaining binding (binding, competition with immobilised ligand; 0.1 µM): 73%
COc1cc(-c2cn(C3CCc4c(F)cccc4N(CC(F)(F)F)C3=O)nn2)ccc1-n1cnc(C)c1 (stereo not shown) — remaining binding (cell-free assay, competition with immobilised ligand; 1 µM): 100%
CN(C)c1nccc(-c2cnc3ncccn23)n1 — remaining binding (binding; 1 µM): 89%
C[C@H](NC(=O)c1cnc2n1[C@](C)(Cc1ccc(C#N)cc1)C(=O)N2c1cc(Cl)c(F)c(Cl)c1)C(=O)NC1(c2ccccn2)CC1 — remaining binding (cell-free assay, competition with immobilised ligand; 1 µM): 100%
C[C@@H]1CCN(c2nccc(-c3cnn4ncccc34)n2)C1 — remaining binding (binding; 1 µM): 79%
COc1ccc2c(c1)O[C@@H](c1ccc(OC)c(OC)c1)C[C@H]2NC(=O)C1(c2ccc3c(c2)OC(F)(F)O3)CC1 — remaining binding (cell-free assay, competition with immobilised ligand; 1 µM): 90%
CN(C)c1nccc(-c2cnn3ncccc23)n1 — remaining binding (binding; 1 µM): 81%
O=C(c1ccc(Nc2ncc(Cl)c(-c3cc4ccccc4s3)n2)cc1)N1CCC(N2CCCC2)CC1 — remaining binding (binding, competition with immobilised ligand; 1 µM): 98%
